The term AUC(0-inf) denotes the area under the concentration-time curve extrapolated to infinity. Lower therefore signals less exposure. Usually Tmax stands for the time from dosing to the highest level. The term IC50 denotes the midpoint of a concentration-inhibition curve. A higher IC50 goes with lower potency. Broadly, the bioavailability is dose-corrected exposure relative to a reference, in per cent. A low value points to little systemic uptake. A word on the Cmax: it is the peak of the concentration-time curve.

Data on 1 molecule can be found in ChEMBL document CHEMBL1938288, “Discovery, synthesis, and pharmacological evaluation of spiropiperidine hydroxamic acid based derivatives as structurally novel histone deacetylase (HDAC) inhibitors” (J Med Chem, 2011).

Data set [1] is described as follows: AUC (0 to infinity) in CD1 mouse at 5 mg/kg, iv. The format is ADME, organism-based. Set-up: time infinity, dose 5 mg/kg, route intravenous. The conditions noted are these: plasma. An outline of the steps:
(§1)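 Single dose to male CD-1 mice, either iv at 5 mg/kg or oral at 15 mg/kg. Plasma pharmacokinetic parameters were calculated from these dosings.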

Data set [2] can be described thus: Tmax in mouse. The format is ADME, organism-based. The conditions noted are these: in vivo.
For data set [3], the system named is HCT-116. The data set is described as follows: Cell cycle arrest in human HCT116 cells assessed as accumulation at G2M phase at 1 to 3 uM after 24 hrs by flow cytometry. The format is functional, cell-based. In a few lines: (§2)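 HCT-116 cells treated for 24 h at several concentrations. Harvested, fixed in 70% ethanol at -20 °C, RNase treated (1 mg/mL), stained with propidium iodide. DNA content measured by flow cytometry to give phase distribution, including the subG1 population.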

A further data set deals with Histone deacetylase 1 (Homo sapiens, UniProt Q13547). The data set is described as follows: Inhibition of HDAC1 using carboxyfluorescein-labeled peptide as substrate after 17 hrs by fluorescence assay. In a few lines:
(§3)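 Purified HDAC isoforms incubated with compound and 1 μM carboxyfluorescein-labelled peptide for 17 h at 25 °C. Reaction stopped with HEPES/0.08% SDS. Substrate and product separated electrophoretically and read by fluorescence. Run in duplicate. IC50 from 12-point curves by nonlinear regression.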

Data set [4] has as its system HCT-116. The data set is described as follows: Antitumor activity against human HCT116 cells xenografted in po dosed CD1 nude mouse assessed as reduced tumor volume administered for 5 days/week for 17 days. Type of data set: functional, organism-based. An outline of the steps:
(§4)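 Female CD-1 nude mice bearing subcutaneous flank HCT-116 tumours (5 × 10⁶ cells injected). Dosing began at about 100 mm³ tumour volume. Given orally at 35–150 mg/kg in water with 5% DMSO and 9.5% encapsin, 5 days/week for 17 days. Tumour volume tracked against vehicle controls. T/C = mean relative tumour volume treated / control.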

Data set [5] has as its system HCT-116. Put plainly: Cell cycle arrest in human HCT116 cells assessed as decrease in S phase cells at 0.3 uM after 24 hrs by flow cytometry. The format is functional, cell-based. An outline of the steps: as §2
In the next data set the target is Histone deacetylase 4 (Homo sapiens, UniProt P56524). The data set is described as follows: Inhibition of HDAC4 using carboxyfluorescein-labeled peptide as substrate after 17 hrs by fluorescence assay. An outline of the steps:
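Stopped with HEPES/0.08% SDS. Substrate and product separated electrophoretically, read by green fluorescence. Duplicates. IC50 from 12-point concentration-response curves by nonlinear regression. Run by contract lab.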

Data set [6] deals with HCT-116. The data set is described as follows: Cell cycle arrest in human HCT116 cells assessed as decrease in G2/M phase cells at 0.3 uM after 24 hrs by flow cytometry. The format is functional, cell-based. In a few lines: as §2
Background: Flow cytometry measures light scatter and fluorescence of single cells or particles in a stream.

A short description of data set [7]: Elimination half life in CD1 mouse at 5 mg/kg, iv and 15 mg/kg, po. Type of data set: ADME, organism-based. The conditions noted are these: in vivo, read-out: beta t1/2 (converted). In a few lines: as §1
Data set [8] relates to Mus musculus. The data set is described as follows: Toxicity in human HCT116 cells xenografted CD1 nude mouse assessed as change in body weight at 35 to 150 mg/kg, po administered for 5 days/week for 17 days. Type of data set: organism-based, HCT-116. Set-up: dose 35-150 mg/kg, route oral. To be noted: in vivo. A general note: A xenograft is tissue or cells of one species grown in another, often human tumour cells in immunodeficient mice.

The target in the next data set is T1, Histone deacetylase 8 (Homo sapiens, UniProt Q9BY41).
T1 sequence (Q9BY41 whole entry): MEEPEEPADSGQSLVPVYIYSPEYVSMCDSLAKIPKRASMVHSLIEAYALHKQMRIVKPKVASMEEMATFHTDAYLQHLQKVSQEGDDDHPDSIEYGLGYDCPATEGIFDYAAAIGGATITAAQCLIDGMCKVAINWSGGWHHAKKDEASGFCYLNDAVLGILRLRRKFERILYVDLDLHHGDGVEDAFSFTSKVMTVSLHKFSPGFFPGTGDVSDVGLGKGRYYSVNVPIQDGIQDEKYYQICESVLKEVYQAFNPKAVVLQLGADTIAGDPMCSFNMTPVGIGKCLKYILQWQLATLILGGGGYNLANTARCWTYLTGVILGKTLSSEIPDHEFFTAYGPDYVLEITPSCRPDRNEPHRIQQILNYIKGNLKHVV
The data set is described as follows: Inhibition of HDAC8 using carboxyfluorescein-labeled peptide as substrate after 17 hrs by fluorescence assay. An outline of the steps:
as §3

The nature of data set [9]: Oral bioavailability in CD1 mouse at 15 mg/kg. The conditions noted are these: in vivo. Type of data set: ADME, organism-based. An outline of the steps: as §1
Data set [10] deals with Mus musculus. The data set is described as follows: Toxicity in human HCT116 cells xenografted CD1 nude mouse assessed as signs of toxicity at 35 to 150 mg/kg, po administered for 5 days/week for 17 days. Type of data set: organism-based, HCT-116. More on the design: dose 35-150 mg/kg, route oral. To be noted: in vivo.
For data set [11], the system named is HCT-116. Put plainly: Antitumor activity against human HCT116 cells xenografted in CD1 nude mouse assessed as reduced tumor volume 150 mg/kg, po administered for 5 days/week for 17 days. The format is functional. In a few lines: as §4
Data set [12] is filed under the species Mus musculus. Put plainly: Hepatic blood flow in mouse. The format is ADME, organism-based, Liver.
The next data set has as its system K562. Put plainly: Antiproliferative activity against human K562 cells after 72 hrs by CellTiter-Glo luminescent cell viability assay. Type of data set: functional, cell-based. To be noted: K562, 72 h. In a few lines: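 Cells in exponential growth exposed to a range of inhibitor concentrations for 72 h. CellTiter-Glo reagent added, mixed 2 min to lyse cells, luminescence read 10 min later. IC50 derived from the concentration–response. Replicates n ≥ 2, mean shown.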
In general terms: ATP-based viability assays read luminescence as a measure of living cells.

The nature of data set [13]: Tmax in CD1 mouse at 5 mg/kg, iv and 15 mg/kg, po. The conditions noted are these: in vivo. The format is ADME, organism-based. In a few lines:
as §1

Data set [14] has as its target Histone deacetylase (Homo sapiens) (UniProt Q13547+O15379+Q9UBN7+Q92769+Q9UQL6+Q8WUI4+Q9BY41+Q96DB2+P56524+Q9UKV0+Q969S8). The conditions noted are these: HCT-116, 0.001 to 10 uM.
Data set [15] is described as follows: AUC (0 to infinity) in CD1 mouse at 15 mg/kg, po. Type of data set: ADME, organism-based. More on the design: time infinity, dose 15 mg/kg, route oral. The conditions noted are these: plasma. An outline of the steps:
as §1

A short description of data set [16]: Cmax in CD1 mouse at 5 mg/kg, iv. Type of data set: ADME, organism-based. More on the design: dose 5 mg/kg, route intravenous. The conditions noted are these: in vivo. In a few lines:
as §1

SMILES strings stand for the structures. Activity calls are given as the source filed them. No cut-off for these calls is given here.

Histone deacetylase 4, sequence (P56524 whole entry): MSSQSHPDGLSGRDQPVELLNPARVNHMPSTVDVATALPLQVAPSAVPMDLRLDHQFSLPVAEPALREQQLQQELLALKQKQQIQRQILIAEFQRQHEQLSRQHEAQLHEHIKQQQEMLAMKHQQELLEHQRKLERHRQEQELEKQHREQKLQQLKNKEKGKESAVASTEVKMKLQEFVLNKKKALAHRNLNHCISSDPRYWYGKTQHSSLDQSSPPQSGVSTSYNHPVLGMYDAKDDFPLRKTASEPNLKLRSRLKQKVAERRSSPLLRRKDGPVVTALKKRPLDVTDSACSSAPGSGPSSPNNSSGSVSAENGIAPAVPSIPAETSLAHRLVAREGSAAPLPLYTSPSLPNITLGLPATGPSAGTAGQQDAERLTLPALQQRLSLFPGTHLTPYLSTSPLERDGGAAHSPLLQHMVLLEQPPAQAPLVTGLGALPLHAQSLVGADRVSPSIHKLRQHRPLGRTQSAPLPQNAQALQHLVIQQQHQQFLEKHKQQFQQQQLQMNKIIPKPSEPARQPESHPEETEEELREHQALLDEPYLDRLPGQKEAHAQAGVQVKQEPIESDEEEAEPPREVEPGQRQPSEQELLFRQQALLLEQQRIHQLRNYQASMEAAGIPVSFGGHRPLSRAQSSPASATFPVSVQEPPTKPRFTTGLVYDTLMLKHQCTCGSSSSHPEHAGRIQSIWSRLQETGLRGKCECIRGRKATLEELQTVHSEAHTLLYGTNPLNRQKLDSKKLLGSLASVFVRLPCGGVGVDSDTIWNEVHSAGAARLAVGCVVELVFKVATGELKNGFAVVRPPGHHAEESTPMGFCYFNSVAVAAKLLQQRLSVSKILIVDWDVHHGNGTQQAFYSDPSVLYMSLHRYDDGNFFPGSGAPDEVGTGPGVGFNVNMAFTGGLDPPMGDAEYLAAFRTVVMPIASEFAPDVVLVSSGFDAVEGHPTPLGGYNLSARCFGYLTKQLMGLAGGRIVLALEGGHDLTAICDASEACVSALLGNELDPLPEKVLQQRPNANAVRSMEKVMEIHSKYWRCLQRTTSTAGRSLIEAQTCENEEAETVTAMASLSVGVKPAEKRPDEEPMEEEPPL
Histone deacetylase 1, sequence (Q13547 whole entry, canonical isoform): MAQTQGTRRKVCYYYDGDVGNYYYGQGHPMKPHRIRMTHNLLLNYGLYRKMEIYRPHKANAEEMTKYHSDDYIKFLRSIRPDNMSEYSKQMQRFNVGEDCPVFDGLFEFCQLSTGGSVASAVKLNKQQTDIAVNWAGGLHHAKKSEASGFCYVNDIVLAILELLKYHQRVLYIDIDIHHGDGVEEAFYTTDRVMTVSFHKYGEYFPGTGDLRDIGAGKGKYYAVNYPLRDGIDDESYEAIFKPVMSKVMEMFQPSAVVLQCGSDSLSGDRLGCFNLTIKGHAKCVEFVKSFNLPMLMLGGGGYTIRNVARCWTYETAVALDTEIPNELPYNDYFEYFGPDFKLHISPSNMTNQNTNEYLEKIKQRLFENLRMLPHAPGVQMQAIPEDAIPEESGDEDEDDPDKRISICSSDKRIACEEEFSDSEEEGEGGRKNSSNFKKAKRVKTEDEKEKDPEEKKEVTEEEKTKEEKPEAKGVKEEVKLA

Regarding `O=C(/C=C/c1ccc2c(c1)C(=O)CC1(CCN(Cc3ccccc3)CC1)O2)NO`, the values for the AUC(0-inf) in data set [1] and in [15] were 847 ng·h/mL and 800 ng·h/mL, respectively. Moreover, the Tmax in data set [2] and in data set [13] was 15 min in each case. The outcome in the data set on HCT-116 [3], with HCT-116 [5] and in the data set on HCT-116 [6] was Active. The IC50 against Histone deacetylase 1 is 93.8 nM; against Histone deacetylase 4 it was 127 nM; against Histone deacetylase 8, 1760 nM; in the data set with K562, 399 nM. Further, the Activity entry with HCT-116 [4] was “Dose-dependent effect”; with Mus musculus [8], “Non-toxic”; in the data set on Mus musculus [10], “Non-toxic”. The half-life in data set [7] was 504 min. Besides, the bioavailability in [9] stood at 31.5%. Besides, in the data set with HCT-116 [11], the T/C was determined as 0.3. Further, the QH in the data set listed under Mus musculus [12] amounted to 90 mL/min/kg. Also, the inhibition result in [14] is “tde”. Also, the concentration in [16] peaked (Cmax) at 12.5 µM.
